Twelve compounds from ChEMBL document CHEMBL1159066 (J Med Chem, 2010) can be followed below.

Active and inactive are the calls of the source. No cut-off for these calls is given here.

Assay [1] relates to Caenorhabditis elegans. Description: Effect on nuclear integrity in transgenic Caenorhabditis elegans coexpressing nuclear GFP and normal PABPN1-A10. In kind it is functional, organism-based. An outline of the steps: (§1)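 Synchronized L1 worms were kept in OP-50.1 liquid culture with the drug. Nuclear GFP signals were counted at young adulthood under a ×10 fluorescence microscope. Percent rescue = ((test − control)/control) × 100, where a negative value means enhanced toxicity. At least 100 worms were scored per dose, in three independent assays. Comparison was by two-tailed Student's t-test.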

In assay [2] the test system is Caenorhabditis elegans. In words: Reduction of PABPN1 expression in transgenic Caenorhabditis elegans coexpressing nuclear GFP and PABPN1-A13 by Q-RT-PCR. In kind it is functional, organism-based.
Assay [3] relates to Caenorhabditis elegans. In words: Protection against mutant PABPN1-induced toxicity in transgenic Caenorhabditis elegans coexpressing nuclear GFP and PABPN1-A13 assessed as inhibition of deffective worm motility. In kind it is functional, organism-based. An outline of the steps: (§2)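 Worms were drug-treated from the synchronized L1 stage in OP-50.1 liquid culture. Day 3–5 adults were placed on a thin OP-50.1 lawn on NGM plates. Body bends (complete sinusoids) were counted immediately over 20 s. 60–100 worms were scored per dose, in three independent assays. Results are mean ± SEM versus untreated animals, checked by one-way ANOVA.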

Assay [4] concerns the target T1, NAD-dependent protein deacetylase sirtuin-1 (Homo sapiens, UniProt Q96EB6).
T1 sequence (Q96EB6 whole entry): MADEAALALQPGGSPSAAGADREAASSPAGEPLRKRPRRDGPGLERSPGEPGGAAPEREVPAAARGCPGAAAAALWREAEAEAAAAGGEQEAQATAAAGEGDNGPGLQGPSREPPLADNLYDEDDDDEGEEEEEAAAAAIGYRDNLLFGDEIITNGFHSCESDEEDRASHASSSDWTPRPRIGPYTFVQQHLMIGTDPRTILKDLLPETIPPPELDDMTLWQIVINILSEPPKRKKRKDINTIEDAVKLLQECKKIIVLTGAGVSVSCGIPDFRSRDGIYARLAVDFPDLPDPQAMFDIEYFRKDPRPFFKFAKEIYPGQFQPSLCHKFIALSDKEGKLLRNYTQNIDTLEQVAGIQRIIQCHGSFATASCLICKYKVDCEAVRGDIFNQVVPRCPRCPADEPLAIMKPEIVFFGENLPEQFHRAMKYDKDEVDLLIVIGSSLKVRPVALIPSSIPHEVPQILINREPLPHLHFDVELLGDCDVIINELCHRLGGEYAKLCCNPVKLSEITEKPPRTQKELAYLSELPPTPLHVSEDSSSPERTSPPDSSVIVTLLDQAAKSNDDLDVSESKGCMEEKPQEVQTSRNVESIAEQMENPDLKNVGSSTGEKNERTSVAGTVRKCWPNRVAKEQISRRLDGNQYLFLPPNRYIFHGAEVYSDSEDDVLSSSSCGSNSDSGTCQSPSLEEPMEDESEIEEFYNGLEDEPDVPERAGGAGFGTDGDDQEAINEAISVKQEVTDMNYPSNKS
Description: Inhibition of human recombinant SIRT1 by Flour de Lys assay.

Assay [5] has as its target T2, NAD-dependent protein deacetylase sirtuin-2 (Homo sapiens, UniProt Q8IXJ6).
T2 sequence (Q8IXJ6 whole entry): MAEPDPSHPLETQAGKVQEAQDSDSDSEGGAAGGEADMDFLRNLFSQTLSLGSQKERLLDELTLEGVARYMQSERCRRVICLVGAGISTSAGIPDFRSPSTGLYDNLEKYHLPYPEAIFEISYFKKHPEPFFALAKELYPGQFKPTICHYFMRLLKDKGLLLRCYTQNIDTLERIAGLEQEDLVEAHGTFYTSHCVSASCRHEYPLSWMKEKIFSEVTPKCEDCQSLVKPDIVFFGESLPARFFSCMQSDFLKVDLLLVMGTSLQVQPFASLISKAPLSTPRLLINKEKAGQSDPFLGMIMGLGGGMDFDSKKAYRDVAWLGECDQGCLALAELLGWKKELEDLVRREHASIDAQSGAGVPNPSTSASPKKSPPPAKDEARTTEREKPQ
In words: Inhibition of human recombinant SIRT2 by Flour de Lys assay.

Assay [6] concerns Caenorhabditis elegans. Description: Protection against mutant PABPN1-induced toxicity in transgenic Caenorhabditis elegans coexpressing nuclear GFP and PABPN1-A13 assessed as inhibition of nuclear collapse. In kind it is functional, organism-based. An outline of the steps:
(§3)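 Synchronized L1 transgenic worms incubated with drug in OP-50.1 liquid culture; nuclear GFP signals counted at young adulthood under 10x fluorescence microscopy. Percent rescue = ((test − control)/control) × 100, negative values indicating enhanced toxicity. At least 100 worms scored per dose, three independent assays; two-tailed Student's t-test unless stated otherwise.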

Assay [7] has as its system Caenorhabditis elegans. Description: Effect on nuclear integrity in transgenic Caenorhabditis elegans coexpressing nuclear GFP and normal PABPN1-A10 assessed as nuclear GFP fluorescence level relative to untreated control. In kind it is functional. Summed up: as §3
The test system of assay [8] is Caenorhabditis elegans. Description: Protection against mutant PABPN1-induced toxicity in transgenic Caenorhabditis elegans coexpressing nuclear GFP and PABPN1-A13 assessed as nuclear GFP fluorescence level relative to untreated control. In kind it is functional. Summed up: as §3
Assay [9] concerns Caenorhabditis elegans. Description: Protection against mutant PABPN1-induced toxicity in transgenic Caenorhabditis elegans coexpressing nuclear GFP and PABPN1-A13 assessed as inhibition of nuclear collapse at 11.1 uM. In kind it is functional, organism-based. Summed up:
as §1

For assay [10], the system named is Caenorhabditis elegans. In words: Protection against mutant PABPN1-induced toxicity in transgenic Caenorhabditis elegans coexpressing nuclear GFP and PABPN1-A13 assessed as inhibition of deffective worm motility at 11.1 uM. In kind it is functional, organism-based. An outline of the steps:
as §2

Assay [11] relates to Caenorhabditis elegans. Description: Protection against mutant PABPN1-induced toxicity in transgenic Caenorhabditis elegans coexpressing nuclear GFP and PABPN1-A13 assessed as inhibition of nuclear collapse at 3.7 uM. In kind it is functional, organism-based. An outline of the steps:
as §1

Assay [12] deals with Caenorhabditis elegans. In words: Protection against mutant PABPN1-induced toxicity in transgenic Caenorhabditis elegans coexpressing nuclear GFP and PABPN1-A13 assessed as inhibition of deffective worm motility at 3.7 uM. In kind it is functional, organism-based. Summed up: as §2
Assay [13] relates to Caenorhabditis elegans. Description: Protection against mutant PABPN1-induced toxicity in transgenic Caenorhabditis elegans coexpressing nuclear GFP and PABPN1-A13 assessed as inhibition of deffective worm motility at 33.3 uM. In kind it is functional, organism-based. An outline of the steps: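 Drug-treated transgenic worms as day 3-5 adults placed on thin OP-50.1 lawn on NGM plates; body bends (complete sinusoids) counted immediately over 20 s. 60-100 worms per dose, three independent assays; mean ± SEM compared with untreated animals.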

For orientation: IC50 means the concentration that inhibits the measured activity by half. As for `O=C1Oc2ccc3ccccc3c2CC1C(=O)c1ccccc1Cl` (stereo unspecified), the result in the assay on Caenorhabditis elegans [1] and in the assay on Caenorhabditis elegans [2] was inactive. The outcome with Caenorhabditis elegans [3] and in the assay with Caenorhabditis elegans [6] was Active. The concentration for half-maximal inhibition (IC50) in assay [4] was 89.8 µM; in assay [5], 9.4 µM.
For `CC(NC(=O)c1cccc(/N=C/c2c(O)ccc3ccccc23)c1)c1ccccc1` (stereo unspecified), in assay [5], the IC50 worked out at 34.5 µM.
In the case of `N#C/C(=C\c1ccc(-c2cc(Cl)ccc2Cl)o1)C(=O)Nc1cccc2ncccc12`, the IC50 in assay [4] is above 50 µM. The values for the Activity with Caenorhabditis elegans [7], in the assay with Caenorhabditis elegans [8] and in the assay with Caenorhabditis elegans [6] were 10%, 20% and “Dose-dependent effect”, respectively.
Regarding `O=c1nc2oc3ccc4ccccc4c3cc-2c(=O)n1-c1ccccc1`, the result with Caenorhabditis elegans [1] was inactive. Moreover, the outcome with Caenorhabditis elegans [9] and in the assay on Caenorhabditis elegans [10] was Active.
The EC50 is the concentration at which the effect is half-maximal. Consider `CC(NS(=O)(=O)c1ccc(/N=C/c2c(O)ccc3ccccc23)cc1)c1ccccc1` (stereo unspecified), for which the outcome in the assay on Caenorhabditis elegans [1] was inactive. In the assay on Caenorhabditis elegans [3], the EC50 was below 1 µM. Also, the 50% inhibitory concentration (IC50) in [4] was determined as 44.1 µM; in [5] it was 22.6 µM. In addition, in the assay on Caenorhabditis elegans [8], the Activity turned out to be 10%.
Consider `CC(NC(=O)c1ccccc1/N=C/c1c(O)ccc2ccccc12)c1ccccc1` (stereo unspecified), for which, in the assay on Caenorhabditis elegans [1], the result was inactive. In the assay on Caenorhabditis elegans [6], the result was Active.
The like results for `CC(C(=O)Nc1cccc(/N=C/c2c(O)ccc3ccccc23)c1)c1ccccc1` (stereo unspecified) were, in that order, “inactive” and “Active”.
`O=c1nc2oc3ccccc3cc-2c(=O)[nH]1`: the outcome in the assay on Caenorhabditis elegans [1] was inactive. The result with Caenorhabditis elegans [11] and with Caenorhabditis elegans [12] was Active. Moreover, the figures for the IC50 in assay [4] and in assay [5] were 5.3 µM and 244 µM, respectively.
Consider `CC(CSc1cccc(/N=C/c2c(O)ccc3ccccc23)c1)c1ccccc1` (stereo unspecified), for which the IC50 in assay [4] came out at 40.3 µM; in assay [5], 19.2 µM. In the assay on Caenorhabditis elegans [6], the result was inactive.
`NC(=O)[C@H]1CCCc2c1[nH]c1ccc(Cl)cc21`: the outcome with Caenorhabditis elegans [13] and with Caenorhabditis elegans [6] was Active.
`O=C1CCc2c(ccc3ccccc23)O1`: the result in the assay with Caenorhabditis elegans [1] and with Caenorhabditis elegans [2] was inactive. Moreover, the result with Caenorhabditis elegans [3] and in the assay with Caenorhabditis elegans [6] was Active.
Regarding `CC(NC(=O)c1ccc(/N=C/c2c(O)ccc3ccccc23)cc1)c1ccccc1` (stereo unspecified), the outcome with Caenorhabditis elegans [1] was inactive. The IC50 in assay [4] was found to be 48.1 µM; in assay [5], 29.9 µM. Further, the result in the assay on Caenorhabditis elegans [6] was Active.
